Holding throughout (format): functional
One test has as its system Escherichia coli. Nature of the test: In vitro minimum inhibitory concentration required to inhibit growth of Escherichia coli. In a few lines:
(§1)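 Broth microdilution per NCCLS; E. coli 51A0150 (poultry lung) and P. multocida 59A0067 (turkey). Overnight BHI plate colonies suspended in saline to OD625 0.09 (0.5 McFarland), diluted 1:100 in BHI broth; final ~5×10^5 cfu/mL against 2-fold serial dilutions in BHI broth.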

Test [1] has as its system Pasteurella multocida. Nature of the test: Effective dose required to inhibit Pasteurella multocida infection model in mouse by subcutaneous administration. Summed up: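 Mice infected intranasally with P. multocida (respiratory disease model); drug given subcutaneously 0.5 h post-infection at 5–80 mg/kg. ED50 derived from number of surviving mice 4 days after infection.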

In test [2] the test system is Pasteurella multocida. Nature of the test: Minimum inhibitory concentration required to inhibit growth of Pasteurella multocida in vitro by microdilution method. Summed up:
as §1

The mark [3] stands for this setting: Pasteurella multocida, sc, read-out: ED50.

Converted amounts (≈) assume the structure as drawn.

For `CC[C@H]1OC(=O)[C@H](C)[C@@H](O[C@H]2C[C@@](C)(OC)[C@@](O)(CN3CCCCC3)[C@H](C)O2)[C@H](C)[C@@H](O[C@@H]2O[C@H](C)C[C@H](N(C)C)[C@H]2O)[C@](C)(O)C[C@@H](C)CN[C@H](C)[C@@H](O)[C@]1(C)O`, the MIC against Escherichia coli (Escherichia coli) was 0.39 µg/mL (≈ 0.469 µM); with Pasteurella multocida [2] (Pasteurella multocida, read-out: MIC) it was less than 0.1 µg/mL. In the test on Pasteurella multocida [1] (setting [3]), the ED50 was found to be 40 mg/kg.
As to `CC[C@H]1OC(=O)[C@H](C)[C@@H](O[C@H]2C[C@@](C)(OC)[C@@](O)(CN(C)CC)[C@H](C)O2)[C@H](C)[C@@H](O[C@@H]2O[C@H](C)C[C@H](N(C)C)[C@H]2O)[C@](C)(O)C[C@@H](C)CN[C@H](C)[C@@H](O)[C@]1(C)O` (stereo in doubt; 8i), the MIC with Escherichia coli is 0.78 µg/mL (≈ 0.968 µM); in the test with Pasteurella multocida [2] it was less than 0.1 µg/mL. Also, the ED50 with Pasteurella multocida [1] turned out to be 7.2 mg/kg.
For the molecule `CC[C@H]1OC(=O)[C@H](C)[C@@H](O[C@H]2C[C@@](C)(OC)[C@@](O)(CN(C)CC)[C@H](C)O2)[C@H](C)[C@@H](O[C@@H]2O[C@H](C)C[C@H](N(C)C)[C@H]2O)[C@](C)(O)C[C@@H](C)CN[C@H](C)[C@@H](O)[C@]1(C)O` (stereo in doubt; 10g), the results for the MIC with Escherichia coli (Escherichia coli) and in the test with Pasteurella multocida [2] were 0.39 µg/mL (≈ 0.484 µM) and 0.1 µg/mL (≈ 0.124 µM), respectively. In addition, the ED50 with Pasteurella multocida [1] (setting [3]) was less than 5 mg/kg.

In general, MIC refers to the smallest concentration in the dilution series that meets the test's criterion for growth inhibition. What is called ED50 is the dose at which the effect has come halfway, by size or by number of responders.

The values above are taken from ChEMBL document CHEMBL1135354, “Synthesis and activity of a novel class of tribasic macrocyclic antibiotics: the triamilides” (2002).
